# Results gathered from unrelated publications.
# Protocols differ between the studies behind these lines.
# DRD3: D(3) dopamine receptor (DRD3, Homo sapiens, UniProt P35462)
# SLC6A3: Sodium-dependent dopamine transporter (SLC6A3, Homo sapiens, UniProt Q01959)
# CASP3: Caspase-3 (CASP3, Homo sapiens, UniProt P42574)
# PPARG: Peroxisome proliferator-activated receptor gamma (PPARG, Homo sapiens, UniProt P37231)
SMILES,target,test,conditions,Ki
CC1Cc2ccccc2N1C(=O)c1nc2ccccc2s1 (stereo not shown),DRD3,"ligand displacement, radioligand",cell membranes,14.4 µM
CCc1nc2cc(OCCCCN3CCC(c4cccc(Cl)c4Cl)CC3)ccc2s1,SLC6A3,"ligand displacement, radioligand",,4 µM
O=c1cc(-c2ccc(O)c(O)c2)oc2cc(O)cc(O)c12,CASP3,"enzyme activity, inhibitor, fluorescence",,181 µM
COc1ccc2c(c1)C(=O)N(CCCN1CCN(c3ccccc3OC)CC1)C2,DRD3,"ligand displacement, radioligand",,0.389 µM
CN(CCOc1ccc(CC2SC(=O)N(CC(=O)OC(C)(C)C)C2=O)cc1)c1ccccn1 (stereo not shown),PPARG,"ligand displacement, TR-FRET",,0.103 µM
CNc1nc2cc(OCCCCN3CCC(c4cccc(Cl)c4Cl)CC3)ccc2s1,SLC6A3,"ligand displacement, radioligand",,2.1 µM
CC(C)(COP(=O)(O)OP(=O)(O)OC[C@H]1O[C@@H](n2cnc3c(N)ncnc32)[C@H](O)[C@@H]1OP(=O)(O)O)[C@@H](O)C(=O)NCCC(=O)NCCS,"Histone acetyltransferase type B catalytic subunit (Homo sapiens, UniProt O14929)","enzyme activity, inhibitor, radiometric",,41.5 µM
C=CCc1ccc(O)c(-c2ccc(O)c(CC=C)c2)c1,PPARG,"ligand displacement, TR-FRET",,2 µM
Oc1cccc(CCC2=NCCN2Cc2ccccc2)c1,DRD3,"ligand displacement, radioligand",,1.26 µM
O=C(O[C@@H]1Cc2c(O)cc(O[C@H]3O[C@H](CO)[C@@H](O)[C@H](O)[C@H]3O)cc2O[C@@H]1c1cc(O)c(O)c(O)c1)c1cc(O)c(O)c(O)c1,"Maltase-glucoamylase (Homo sapiens, UniProt O43451)","enzyme activity, inhibitor",,7.88 µM
c1ccc(CCC2=NCCN2CCc2ccccc2)cc1,DRD3,"ligand displacement, radioligand",,> 10 µM
O=c1c(O)c(-c2ccc(O)cc2)oc2cc(O)cc(O)c12,CASP3,"enzyme activity, inhibitor, fluorescence",,194 µM
CC1Cc2ccccc2N1C(=O)CCCN(C)[C@@H]1Cc2cccc3[nH]c(=O)n(c23)C1 (stereo partly shown),DRD3,"ligand displacement, radioligand",cell membranes,3.34 µM
CSC[C@H](NC(=O)C1=NO[C@@H]2OCC[C@H]12)C(=O)N[C@@H](CC(C)C)[C@@H](O)C[C@@H](C)C(=O)N[C@H](C(=O)NCC(C)C)C(C)C,"Beta-secretase 2 (BACE2, Homo sapiens, UniProt Q9Y5Z0)","enzyme activity, inhibitor",,0.046 µM
CN(CCCCNC(=O)c1nc2ccccc2s1)[C@@H]1Cc2cccc3[nH]c(=O)n(c23)C1,DRD3,"ligand displacement, radioligand",cell membranes,0.403 µM
OC[C@@]12C[C@@H]1[C@@H](n1cnc3c(NC(C4CCCC4)C4CCCC4)nc(Cl)cc31)[C@H](O)[C@@H]2O,SLC6A3,"cell-free assay, radioligand",,3.9 µM
O=C(/C=C(/Nc1ccccc1)C(=O)c1ccccc1)c1ccccc1,"DNA repair nuclease/redox regulator APEX1 (APEX1, Homo sapiens, UniProt P27695)","enzyme activity, inhibitor",,37 µM
CCCN(CCCCNC(=O)c1cc2ccccc2[nH]1)[C@H]1CNc2ccccc2C1,DRD3,"ligand displacement, radioligand",cell membranes,0.00134 µM
CN1CCN(c2ccc(-c3ccnn3-c3ccc(S(N)(=O)=O)cc3)cc2)CC1,"Carbonic anhydrase 12 (CA12, Homo sapiens, UniProt O43570)","enzyme activity, inhibitor, stopped-flow",,0.404 µM
